Where two headings read alike, the source gives them in different places.
Assays:
[1] = format: in vivo, human; conditions: for Plasma concentration at 6 h after clopidogrel administration: most subjects, LLOQ 0.25 ng/mL; for AUC(0-inf) / AUC(0-t) / Vd/F / half-life: human, po
[2] = cited from earlier work
[3] = test system: ADP-induced platelet aggregation; assay: ADP-induced whole-blood platelet aggregation, Multiplate impedance aggregometer; format: in vivo, human
Outline: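 Caucasian patients from central Poland undergoing coronary or peripheral interventions received the test drug orally, fasting, 75 mg daily for 7 days beforehand. Blood was drawn 2–3 h post-dose into hirudin tubes, diluted 1:1 with 0.9 % NaCl, and stirred 3 min at 37 °C. ADP was added at 6.4 μmol/L, and impedance was recorded for 6 min. Aggregation was expressed as AUC (AU·min).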

[4] = cited from earlier work; remark: listed apart in the source
[5] = clopidogrel 75 mg, diabetes mellitus no (n = 19)
[6] = clopidogrel 75 mg, diabetes mellitus yes (n = 11)
[7] = clopidogrel 75 mg, proton-pump inhibitors no (n = 15)
[8] = clopidogrel 75 mg, proton-pump inhibitors yes (n = 13)
[9] = clopidogrel 75 mg, single subject
[10] = patients, oral clopidogrel 75 mg for 7 days, plasma
[11] = patients, oral clopidogrel 75 mg, plasma
[12] = patients, single oral clopidogrel 300 mg loading dose, plasma
[13] = patients, single oral clopidogrel 300 mg, plasma
[14] = healthy volunteers, clopidogrel 75 mg, ref 10
[15] = clopidogrel 75 mg maintenance dose, 6.4 μmol/L ADP

Structure (SMILES): COC(=O)[C@H](c1ccccc1Cl)N1CCC(S)/C(=C\C(=O)O)C1 (some centres unmarked) [H4]
- Exposure to H4 relative to exposure to the H3 isomer ([1]; after clopidogrel 300 mg (n = 3)): two times greater
- AUCt (mean ± SD) [1, 5]: 10.46 ± 9.78 ng·h/mL
- C max (mean ± SD) [1, 5]: 6.61 ± 6.30 ng/mL
- AUCt (mean ± SD) [1, 6]: 11.69 ± 9.63 ng·h/mL
- C max (mean ± SD) [1, 6]: 8.04 ± 6.55 ng/mL
- AUCt (mean ± SD) [1, 7]: 9.69 ± 9.81 ng·h/mL
- C max (mean ± SD) [1, 7]: 5.92 ± 4.53 ng/mL
- AUCt (mean ± SD) [1, 8]: 13.10 ± 9.82 ng·h/mL
- C max (mean ± SD) [1, 8]: 9.04 ± 8.07 ng/mL
- C max, one patient with high platelet aggregation (637 AU·min) ([1]; clopidogrel 75 mg, single patient): 23.3 ng/mL
- C max, one subject with high platelet aggregation (747 AU·min) [1, 9]: 2.5 ng/mL
- Plasma concentration at 6 h after clopidogrel administration [1]: below the limit of quantification
- C max (mean ± SD) [1, 10]: 7.13 ± 6.32 ng/mL
- AUCt (mean ± SD) [1, 11]: 11.30 ± 9.58 ng·h/mL
- AUC∞ (mean ± SD) [1, 11]: 11.97 ± 9.75 ng·h/mL
- t max (mean ± SD) [1, 11]: 1.04 ± 0.53 h
- t ½ (mean ± SD) [1, 11]: 0.90 ± 0.86 h
- C max (mean ± SD) [1, 12]: 17.92 ± 20.38 ng/mL
- AUCt (mean ± SD) [1, 13]: 25.04 ± 27.41 ng·h/mL
- AUC∞ (mean ± SD) [1, 13]: 25.69 ± 27.54 ng·h/mL
- t max (mean ± SD) [1, 13]: 0.83 ± 0.29 h
- t ½ (mean ± SD) [1, 13]: 0.84 ± 0.20 h
- C max [2, 14]: 16.4 ng/mL
- C max ([2]; healthy volunteers, clopidogrel 75 mg, ref 32): 11 ng/mL

Structure (SMILES): O=C(O)[C@H](c1ccccc1Cl)N1CCc2sccc2C1 [CLPM]
- C max in plasma relative to that of the parent drug ([1]; patients, clopidogrel 75 and 300 mg): thousand-fold greater
- C max (mean ± SD) [1, 10]: 2,516 ± 1,754 ng/mL
- AUCt (mean ± SD) [1, 11]: 11,077 ± 7,768 ng·h/mL
- AUC∞ (mean ± SD) [1, 11]: 12,383 ± 8,552 ng·h/mL
- t max (mean ± SD) [1, 11]: 1.37 ± 0.74 h
- C max (mean ± SD) [1, 12]: 8,464 ± 3,772 ng/mL
- AUCt (mean ± SD) [1, 13]: 32,979 ± 12,321 ng·h/mL
- AUC∞ (mean ± SD) [1, 13]: 37,249 ± 13,861 ng·h/mL
- t max (mean ± SD) [1, 13]: 1.61 ± 1.21 h

Structure (SMILES): COC(=O)[C@H](c1ccccc1Cl)N1CC[C@H](S)/C(=C\C(=O)O)C1 [H3]
- AUCt (mean ± SD) [1, 5]: 6.71 ± 4.47 ng·h/mL
- C max (mean ± SD) [1, 5]: 4.90 ± 4.02 ng/mL
- AUCt (mean ± SD) [1, 6]: 7.88 ± 9.33 ng·h/mL
- C max (mean ± SD) [1, 6]: 5.96 ± 7.69 ng/mL
- AUCt (mean ± SD) [1, 7]: 7.03 ± 5.52 ng·h/mL
- C max (mean ± SD) [1, 7]: 5.00 ± 4.93 ng/mL
- AUCt (mean ± SD) [1, 8]: 7.76 ± 8.16 ng·h/mL
- C max (mean ± SD) [1, 8]: 5.94 ± 6.63 ng/mL
- Plasma concentration at 6 h after clopidogrel administration [1]: below the limit of quantification
- C max (mean ± SD) [1, 10]: 5.29 ± 5.54 ng/mL
- AUCt (mean ± SD) [1, 11]: 7.37 ± 6.71 ng·h/mL
- AUC∞ (mean ± SD) [1, 11]: 7.96 ± 6.85 ng·h/mL
- t max (mean ± SD) [1, 11]: 1.08 ± 0.62 h
- t ½ (mean ± SD) [1, 11]: 0.78 ± 0.78 h
- C max (mean ± SD) [1, 12]: 8.47 ± 1.69 ng/mL
- AUCt (mean ± SD) [1, 13]: 11.24 ± 8.31 ng·h/mL
- AUC∞ (mean ± SD) [1, 13]: 11.70 ± 8.33 ng·h/mL
- t max (mean ± SD) [1, 13]: 0.83 ± 0.29 h
- t ½ (mean ± SD) [1, 13]: 0.72 ± 0.18 h
- C max [2, 14]: 17.8 ng/mL

Structure (SMILES): COC(=O)[C@H](c1ccccc1Cl)N1CCc2sccc2C1 [Clopidogrel, (+)-S clopidogrel bisulfate, reference compound]
- AUC(0-inf) ([1]; plasma, 75 mg): 6.29 ± 4.11 ng·h/mL
- AUC(0-t) ([1]; plasma, 75 mg): 5.07 ± 3.8 ng·h/mL
- Vd/F ([1]; plasma, 75 mg): 39200 ± 33500 L
- half-life ([1]; plasma, 75 mg): 1.71 ± 1.28 h
- AUC(0-inf) ([1]; plasma, 300 mg): 21.8 ± 13.3 ng·h/mL
- AUC(0-t) ([1]; plasma, 300 mg): 20.8 ± 13.3 ng·h/mL
- Vd/F ([1]; plasma, 300 mg): 45500 ± 19200 L
- half-life ([1]; plasma, 300 mg): 1.99 ± 0.44 h
- CL/F (mean ± SD) ([1]; patients, oral clopidogrel 75 mg): 18.96 ± 15.89 ×10^3 L/h
- C max (mean ± SD) [1, 10]: 2.04 ± 2.0 ng/mL
- CL/F (mean ± SD) ([1]; patients, single oral clopidogrel 300 mg): 16.98 ± 10.41 ×10^3 L/h
- C max (mean ± SD) [1, 12]: 4.51 ± 3.42 ng/mL
- t max (mean ± SD) [1, 13]: 1.17 ± 0.76 h
- Platelet aggregation, mean ± SD [3, 15]: 166 ± 146 AU·min
- Platelet aggregation, median [3, 15]: 141 AU·min
- Number of patients characterized as non-responders (AUC >468 AU·min) ([3]; clopidogrel 75 mg, 38 patients): two
- Number of patients with low platelet aggregation (AUC <100 AU·min) ([3]; clopidogrel 75 mg, 38 patients): 14 patients
- Platelet aggregation (AUC), one patient with high H4 concentrations ([3]; clopidogrel 75 mg, single patient later excluded from the correlation): 637 AU·min
- Platelet aggregation, one subject with low H4 concentrations [3, 9]: 747 AU·min
- Fraction of the absorbed drug transformed by carboxyl esterases into CLPM [4]: Up to 85%
- C max ([2]; Argentinean subjects, clopidogrel 75 mg): 0.9 ng/mL
- C max ([2]; Egyptian healthy volunteers, clopidogrel 75 mg): 4.4 ng/mL
- C max ([2]; US healthy volunteers, fasted state, clopidogrel 75 mg): 1.5 ng/mL
- C max ([2]; US healthy volunteers, fed state, clopidogrel 75 mg): 2.5 ng/mL

Structure (SMILES): COC(=O)[C@H](c1ccccc1Cl)N1CCC(S)/C(=C\C(=O)O)C1 (some centres unmarked) [CTM]
- C max ([2]; healthy control subjects, clopidogrel 600 mg): 14.5 ng/mL
- Concentrations in plasma ([2]; method not distinguishing H3 and H4 isomers): > 20 ng/mL
- C max ([2]; patients with a history of stent thrombosis, clopidogrel 600 mg): 3.2 ng/mL

Source: paper PMC3899497 (Clinical Pharmacokinetics, 2013)
